One test concerns the target Substance-P receptor (Rattus norvegicus, UniProt P14600). The experiment in a line: Concentration required to inhibit the specific binding of [125I]BH-SP to Neurokinin-1 (NK-1) receptor in rat brain synaptosomes. It counts as subcellular.
For a further test, the species on record is Cavia porcellus. As to the kind of experiment: Effective concentration required for its inhibition of nonspecific binding to guinea pig ileal membranes. It counts as functional.
The target of the next test is T1, Neuromedin-K receptor (Rattus norvegicus, UniProt P16177).
T1 sequence (P16177 whole entry): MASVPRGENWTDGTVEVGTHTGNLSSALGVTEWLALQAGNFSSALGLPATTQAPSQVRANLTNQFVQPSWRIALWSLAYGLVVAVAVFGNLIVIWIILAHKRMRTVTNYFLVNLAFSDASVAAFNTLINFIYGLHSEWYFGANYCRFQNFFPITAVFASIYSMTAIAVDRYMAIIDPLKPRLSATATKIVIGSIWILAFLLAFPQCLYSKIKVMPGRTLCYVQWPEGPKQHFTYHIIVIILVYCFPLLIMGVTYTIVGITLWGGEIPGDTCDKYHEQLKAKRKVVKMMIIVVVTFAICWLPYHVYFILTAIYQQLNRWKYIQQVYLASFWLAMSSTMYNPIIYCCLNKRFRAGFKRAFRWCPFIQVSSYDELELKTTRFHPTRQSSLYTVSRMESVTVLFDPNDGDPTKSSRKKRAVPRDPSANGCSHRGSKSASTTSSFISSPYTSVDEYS
The experiment in a line: Concentration required to inhibit the specific binding of [125I]BH-ELE to Neurokinin-3 (NK-3) receptor in rat brain synaptosomes. It counts as subcellular. The gist of the method:
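Rat brain synaptosomes in Krebs-Ringer phosphate buffer with BSA, bacitracin and glucose. Incubated 15 min at 20 °C with 40 pM [125I]BHELE and increasing peptide concentrations, gamma counted. Triplicates, two to eight independent experiments; nonspecific binding defined with eledoisin 10⁻⁶ M. IC50 estimated from Hill plots of titration curves.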

A further test has as its target T2, Substance-K receptor (Rattus norvegicus, UniProt P16610).
T2 sequence (P16610 whole entry): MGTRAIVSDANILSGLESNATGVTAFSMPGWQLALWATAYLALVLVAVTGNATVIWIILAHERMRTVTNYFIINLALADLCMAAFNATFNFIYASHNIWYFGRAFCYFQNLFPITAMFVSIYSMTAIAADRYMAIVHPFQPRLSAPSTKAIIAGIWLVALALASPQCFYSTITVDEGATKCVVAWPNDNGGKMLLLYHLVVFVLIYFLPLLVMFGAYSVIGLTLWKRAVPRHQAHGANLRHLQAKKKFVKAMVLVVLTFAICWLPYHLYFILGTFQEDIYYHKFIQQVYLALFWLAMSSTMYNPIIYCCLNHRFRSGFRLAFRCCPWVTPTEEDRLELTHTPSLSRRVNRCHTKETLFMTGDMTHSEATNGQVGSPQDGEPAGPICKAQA
As to the kind of experiment: Concentration required to inhibit the specific binding of [3H]NKA to Neurokinin-2 (NK-2) receptor in rat duodenum membranes.

In general, IC50 refers to the point on the concentration scale where inhibition reaches its midpoint. For orientation: EC50 means the midpoint of the concentration-response curve. A lower EC50 goes with higher potency in that assay.

Sequence of Substance-P receptor (P14600 whole entry): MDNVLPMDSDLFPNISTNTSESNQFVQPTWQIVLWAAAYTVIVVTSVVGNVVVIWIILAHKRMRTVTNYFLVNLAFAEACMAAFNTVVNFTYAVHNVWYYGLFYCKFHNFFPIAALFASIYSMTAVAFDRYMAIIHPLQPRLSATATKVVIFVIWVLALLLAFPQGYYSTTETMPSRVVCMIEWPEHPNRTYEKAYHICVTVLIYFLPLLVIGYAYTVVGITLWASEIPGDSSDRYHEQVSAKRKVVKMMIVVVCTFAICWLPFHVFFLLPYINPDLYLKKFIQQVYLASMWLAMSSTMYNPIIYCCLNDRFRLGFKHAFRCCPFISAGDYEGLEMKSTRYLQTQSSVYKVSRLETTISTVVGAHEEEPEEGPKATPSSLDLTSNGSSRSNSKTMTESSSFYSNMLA

Regarding `CSCC[C@H](NC(=O)[C@H](CC(C)C)NC(=O)CNC(=O)[C@H](Cc1ccccc1)NC(=O)[C@H](NC(=O)[C@H](CCC(N)=O)NC(=O)[C@H](CCC(N)=O)NC(=O)[C@@H]1CCCN1C(=O)[C@H](CCCCN)NC(=O)[C@@H]1CCCN1C(=O)[C@@H](N)CCCN=C(N)N)C1Cc2ccccc2C1)C(N)=O`, the IC50 was 2800 nM at Substance-P receptor, above 10000 nM at Neuromedin-K receptor and 3900 nM on Substance-K receptor. The compound also had an EC50 in the test listed under Cavia porcellus of 4170 nM.
Take `CSCC[C@H](NC(=O)[C@H](CC(C)C)NC(=O)CNC(=O)[C@@H](NC(=O)[C@H](Cc1ccccc1)NC(=O)[C@H](CCC(N)=O)NC(=O)[C@H](CCC(N)=O)NC(=O)[C@@H]1CCCN1C(=O)[C@H](CCCCN)NC(=O)[C@@H]1CCCN1C(=O)[C@@H](N)CCCNC(=N)N)C(C)(C)SC)C(N)=O`: the IC50 on Substance-P receptor worked out at 2.4 nM; on Neuromedin-K receptor, 170 nM; on Substance-K receptor, 68 nM.
As for `CSCC[C@H](NC(=O)[C@H](CC(C)C)NC(=O)CNC(=O)[C@@H](NC(=O)[C@H](Cc1ccccc1)NC(=O)[C@H](CCC(N)=O)NC(=O)[C@H](CCC(N)=O)NC(=O)[C@@H]1CCCN1C(=O)[C@H](CCCCN)NC(=O)[C@@H]1CCCN1C(=O)[C@@H](N)CCCN=C(N)N)C(C)(C)SC)C(N)=O`, in the test filed under Cavia porcellus, it took 1.7 nM to reach a half-maximal effect (EC50). That is a single-digit nanomolar value.
On to `CSCC[C@H](NC(=O)[C@H](CC(C)C)NC(=O)CNC(=O)[C@@H]1Cc2ccccc2CN1C(=O)[C@H](Cc1ccccc1)NC(=O)[C@H](CCC(N)=O)NC(=O)[C@H](CCC(N)=O)NC(=O)[C@@H]1CCCN1C(=O)[C@H](CCCCN)NC(=O)[C@@H]1CCCN1C(=O)[C@@H](N)CCCN=C(N)N)C(N)=O`, for which the values for the IC50 on Substance-P receptor, at Neuromedin-K receptor and on Substance-K receptor were 1200 nM, 20000 nM and 18000 nM, respectively.
On to `CSCC[C@H](NC(=O)[C@H](CC(C)C)NC(=O)CNC(=O)[C@@H](NC(=O)[C@H](Cc1ccccc1)NC(=O)[C@H](CCC(N)=O)NC(=O)[C@H](CCC(N)=O)NC(=O)[C@@H]1CCCN1C(=O)[C@H](CCCCN)NC(=O)[C@@H]1CCCN1C(=O)[C@@H](N)CCCN=C(N)N)C(C)(C)S(C)(=O)=O)C(N)=O`, for which the 50% inhibitory concentration (IC50) on Substance-P receptor came to 7.84 nM; at Neuromedin-K receptor, 190 nM; at Substance-K receptor, 160 nM. This compound had an EC50 in the test listed under Cavia porcellus of 1.1 nM.
With `CSCC[C@H](NC(=O)[C@H](CC(C)C)NC(=O)CNC(=O)[C@@H](NC(=O)[C@H](Cc1ccccc1)NC(=O)[C@H](CCC(N)=O)NC(=O)[C@H](CCC(N)=O)NC(=O)[C@@H]1CCCN1C(=O)[C@H](CCCCN)NC(=O)[C@@H]1CCCN1C(=O)[C@@H](N)CCCNC(=N)N)C1c2ccccc2-c2ccccc21)C(N)=O`, the concentration for half-maximal inhibition (IC50) on Substance-P receptor was 2.5 nM; at Neuromedin-K receptor, 91 nM; at Substance-K receptor, 41 nM.
On Neuromedin-K receptor, `CSCC[C@H](NC(=O)[C@H](CC(C)C)NC(=O)CNC(=O)[C@H](Cc1ccccc1)NC(=O)[C@H](Cc1ccccc1)NC(=O)[C@H](CCC(N)=O)NC(=O)[C@H](CCC(N)=O)NC(=O)[C@@H]1CCCN1C(=O)[C@H](CCCCN)NC(=O)[C@@H]1CCCN1C(=O)[C@@H](N)CCCN=C(N)N)C(N)=O` [SUBSTANCE P] yielded an IC50 of 130 nM.
`CSCC[C@H](NC(=O)[C@H](CC(C)C)NC(=O)CNC(=O)[C@H](Cc1ccccc1)NC(=O)[C@@H](NC(=O)[C@H](CCC(N)=O)NC(=O)[C@H](CCC(N)=O)NC(=O)[C@@H]1CCCN1C(=O)[C@H](CCCCN)NC(=O)[C@@H]1CCCN1C(=O)[C@@H](N)CCCN=C(N)N)C(c1ccccc1)c1ccccc1)C(N)=O` displayed an EC50 in the test listed under Cavia porcellus of 226 nM.
For `CSCC[C@H](NC(=O)[C@H](CC(C)C)NC(=O)CNC(=O)[C@H](CCSC)NC(=O)[C@H](Cc1ccccc1)NC(=O)[C@H](CCC(N)=O)NC(=O)[C@H](CCC(N)=O)NC(=O)[C@@H]1CCCN1C(=O)[C@H](CCCCN)NC(=O)[C@@H]1CCCN1C(=O)[C@@H](N)CCCNC(=N)N)C(N)=O`, the IC50 at Substance-P receptor amounted to 18 nM; at Neuromedin-K receptor it was 1200 nM.
Turning to `CSCC[C@H](NC(=O)[C@H](CC(C)C)NC(=O)CNC(=O)[C@H](Cc1ccccc1)NC(=O)[C@@H]1Cc2ccccc2CN1C(=O)[C@H](CCC(N)=O)NC(=O)[C@H](CCC(N)=O)NC(=O)[C@@H]1CCCN1C(=O)[C@H](CCCCN)NC(=O)[C@@H]1CCCN1C(=O)[C@@H](N)CCCN=C(N)N)C(N)=O`, the IC50 on Substance-P receptor amounted to 2400 nM; at Neuromedin-K receptor it was 1900 nM; at Substance-K receptor, 520 nM.
`CSCC[C@H](NC(=O)[C@H](CC(C)C)NC(=O)CNC(=O)[C@H](Cc1ccccc1)NC(=O)/C(=C\c1ccccc1)NC(=O)[C@H](CCC(N)=O)NC(=O)[C@H](CCC(N)=O)NC(=O)[C@@H]1CCCN1C(=O)[C@H](CCCCN)NC(=O)[C@@H]1CCCN1C(=O)[C@@H](N)CCCN=C(N)N)C(N)=O` returned an EC50 in the test listed under Cavia porcellus of 8.4 nM. Also, the IC50 came to 11700 nM at Neuromedin-K receptor and 950 nM at Substance-K receptor.
In the case of `CSCC[C@H](NC(=O)[C@H](CC(C)C)NC(=O)CNC(=O)[C@H](Cc1ccccc1)NC(=O)[C@H](CCSC)NC(=O)[C@H](CCC(N)=O)NC(=O)[C@H](CCC(N)=O)NC(=O)[C@@H]1CCCN1C(=O)[C@H](CCCCN)NC(=O)[C@@H]1CCCN1C(=O)[C@@H](N)CCCNC(=N)N)C(N)=O`, the IC50 stood at 2700 nM on Substance-P receptor and 7400 nM at Neuromedin-K receptor.
With `CSCC[C@H](NC(=O)[C@H](CC(C)C)NC(=O)CNC(=O)[C@@H](NC(=O)[C@H](Cc1ccccc1)NC(=O)[C@H](CCC(N)=O)NC(=O)[C@H](CCC(N)=O)NC(=O)[C@@H]1CCCN1C(=O)[C@H](CCCCN)NC(=O)[C@@H]1CCCN1C(=O)[C@@H](N)CCCNC(=N)N)[C@H]1CCc2cc3ccccc3cc21)C(N)=O`, the IC50 on Substance-P receptor stood at 0.6 nM; on Neuromedin-K receptor, 110 nM; on Substance-K receptor it was 29 nM.
Consider `CSCC[C@H](NC(=O)[C@H](CC(C)C)NC(=O)CNC(=O)[C@H](Cc1ccccc1)NC(=O)/C(=C/c1ccccc1)NC(=O)[C@H](CCC(N)=O)NC(=O)[C@H](CCC(N)=O)NC(=O)[C@@H]1CCCN1C(=O)[C@H](CCCCN)NC(=O)[C@@H]1CCCN1C(=O)[C@@H](N)CCCN=C(N)N)C(N)=O`, for which a half-maximal response in the test filed under Cavia porcellus (EC50) required 3100 nM. Moreover, the IC50 is above 10000 nM at Neuromedin-K receptor and 4900 nM on Substance-K receptor.
In turn, `CSCC[C@H](NC(=O)[C@H](CC(C)C)NC(=O)CNC(=O)[C@@H](NC(=O)[C@H](Cc1ccccc1)NC(=O)[C@H](CCC(N)=O)NC(=O)[C@H](CCC(N)=O)NC(=O)[C@@H]1CCCN1C(=O)[C@H](CCCCN)NC(=O)[C@@H]1CCCN1C(=O)[C@@H](N)CCCN=C(N)N)C1c2ccccc2-c2ccccc21)C(N)=O` registered a concentration for a half-maximal effect (EC50) in the test filed under Cavia porcellus of 5.7 nM.
As to `CSCC[C@H](NC(=O)[C@H](CC(C)C)NC(=O)CNC(=O)[C@H](Cc1ccccc1)NC(=O)[C@@H](NC(=O)[C@H](CCC(N)=O)NC(=O)[C@H](CCC(N)=O)NC(=O)[C@@H]1CCCN1C(=O)[C@H](CCCCN)NC(=O)[C@@H]1CCCN1C(=O)[C@@H](N)CCCNC(=N)N)C(c1ccccc1)c1ccccc1)C(N)=O`, the IC50 at Substance-P receptor came to 1300 nM; at Neuromedin-K receptor, 17000 nM; at Substance-K receptor it was 3600 nM.
Turning to `CSCC[C@H](NC(=O)[C@H](CC(C)C)NC(=O)CNC(=O)[C@@H](NC(=O)[C@H](Cc1ccccc1)NC(=O)[C@H](CCC(N)=O)NC(=O)[C@H](CCC(N)=O)NC(=O)[C@@H]1CCCN1C(=O)[C@H](CCCCN)NC(=O)[C@@H]1CCCN1C(=O)[C@@H](N)CCCNC(=N)N)C(c1ccccc1)c1ccccc1)C(N)=O`, the results for the IC50 on Substance-P receptor, on Neuromedin-K receptor and on Substance-K receptor were 500 nM, 2200 nM and 670 nM, respectively.
